Test results taken from ChEMBL document CHEMBL1132271, “1-Benzopyran-4-one antioxidants as aldose reductase inhibitors” (J Med Chem, 1999).
Blank lines part the entries; values can stand above or below the compound they belong to.

Legend:
[1] = system: Aldo-keto reductase family 1 member A1, aldehyde reductase ALR1 (Bos taurus); test: The compound was tested for Inhibitory effect uM; conditions: concentration not given here
[2] = The compound was tested for the pKa (+/-SD) values at 25 degree C; type: physicochemical
Procedure, shortened: (§1)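 Compound solution added to buffers at ionic strength 0.1 M, pH stepped by 0.25 unit. UV–vis spectra recorded and pH measured with a calibrated electrode. pKa calculated from absorbance change at λmax of the dissociated form, then corrected for ionic strength.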

[3] = molecular target: T1, Aldo-keto reductase family 1 member B1 (Bos taurus, UniProt P16116); test: Inhibition of ALR2 (aldose reductase) of bovine lens
Procedure, shortened: (§2)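 ALR2 partly purified from bovine lens (DEAE chromatography), 3.5 mU/mL. Run at 37 °C with 4.7 mM D,L-glyceraldehyde and 0.11 mM NADPH in 0.25 M sodium phosphate pH 6.80 with 0.38 M ammonium sulfate. Inhibitor added in DMSO, 1% final. Blank without substrate.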

[4] = molecular target: T1, Aldo-keto reductase family 1 member B1; test: Inhibition of Aldose reductase 2 of bovine lens
Procedure, shortened: as §2

[5] = system: Liposome; test: Antioxidant action tested in AAPH-induced malondialdehyde (MDA) of liposomes after 30 min; type: functional
Procedure, shortened: (§3)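 Lipid (LA, 2 mg/mL) suspended in 50 mM Tris pH 7.4 and extruded into micelles with test antioxidant at 0.2 mM final. Peroxidation started with AAPH (10 mM), 37 °C in shaking water bath. Aliquots taken at intervals, mixed with 20% TCA, then 0.67% TBA, boiled 10 min, hexane-extracted. MDA read at 535 nm (ε 1.49×10^5). Means ± SE.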

[6] = system: Liposome; test: Antioxidant action tested in AAPH-induced malondialdehyde (MDA) liposomes after 15 min; type: functional
Procedure, shortened: as §3

[7] = Proton dissociation constant pKa was determined at 25 degree C; type: physicochemical
Procedure, shortened: as §1

[8] = system: Liposome; test: Antioxidant action tested in AAPH-induced malondialdehyde (MDA) of liposomes after 5 min; type: functional
Procedure, shortened: as §3

[9] = system: Liposome; test: Antioxidant action tested in AAPH-induced malondialdehyde (MDA) of liposomes after 40 min; type: functional
Procedure, shortened: as §3

[10] = system: Liposome; test: Antioxidant action tested in AAPH-induced malondialdehyde (MDA) liposomes after 60 min; type: functional
Procedure, shortened: as §3

[11] = molecular target: Aldo-keto reductase family 1 member B1 (Bos taurus) (UniProt P16116); test: (§4) Compound was tested for Ratio of IC50(ALR1)/(ALR2)
Procedure, shortened: (§5)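 Ratio of IC50 values. ALR1 (bovine kidney; 20 mM D-glucuronate, 0.12 mM NADPH, pH 7.20) and ALR2 (bovine lens; 4.7 mM D,L-glyceraldehyde, 0.11 mM NADPH, pH 6.80). Both enzymes at 3.5 mU/mL, 37 °C, 1% DMSO. IC50 from log dose–inhibition curves in duplicate.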

[12] = molecular target: T2, Aldo-keto reductase family 1 member A1 (Bos taurus, UniProt Q3ZCJ2); test: The compound was tested for Inhibitory effect against Aldose reductase 1 in bovine kidneys
Procedure, shortened: (§6)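 Run at 37 °C with 20 mM D-glucuronate and 0.12 mM NADPH in 0.1 M sodium phosphate pH 7.20. Inhibitor added in DMSO, 1% final. Blank without substrate.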

[13] = molecular target: Aldo-keto reductase family 1 member B1 (Bos taurus) (UniProt P16116); test: The compound was tested for Inhibitory effect uM; conditions: concentration not given here
[14] = as §4
Procedure, shortened: as §5

[15] = system: Liposome; test: Antioxidant action tested in AAPH-induced malondialdehyde (MDA) of liposomes after 60 min; type: functional
Procedure, shortened: as §3

[16] = system: Liposome; test: Antioxidant action tested in AAPH-induced malondialdehyde (MDA) of liposomes after 15 min; type: functional
Procedure, shortened: as §3

[17] = molecular target: T2, Aldo-keto reductase family 1 member A1; test: The compound was tested for Inhibitory effect against ALR1 in bovine kidneys; type: tissue-based, Kidney
Procedure, shortened: as §6

[18] = molecular target: Aldo-keto reductase family 1 member B1 (Bos taurus) (UniProt P16116); test: The compound was tested for Inhibitory effect against ALR2 in bovine lenses at 77 uM; type: tissue-based; conditions: Lens of camera-type eye
Procedure, shortened: as §2

[19] = system: Liposome; test: Antioxidant action tested in AAPH-induced malondialdehyde (MDA) liposomes after 30 min; type: functional
Procedure, shortened: as §3

[20] = system: Liposome; test: Antioxidant action tested inAAPH-induced malondialdehyde (MDA) liposomes after 40 min; type: functional, subcellular
Procedure, shortened: as §3

[21] = system: Liposome; test: Antioxidant action tested in AAPH-induced malondialdehyde (MDA) liposomes after 5 min; type: functional
Procedure, shortened: as §3

T2 sequence (Q3ZCJ2 2-325 limits assumed): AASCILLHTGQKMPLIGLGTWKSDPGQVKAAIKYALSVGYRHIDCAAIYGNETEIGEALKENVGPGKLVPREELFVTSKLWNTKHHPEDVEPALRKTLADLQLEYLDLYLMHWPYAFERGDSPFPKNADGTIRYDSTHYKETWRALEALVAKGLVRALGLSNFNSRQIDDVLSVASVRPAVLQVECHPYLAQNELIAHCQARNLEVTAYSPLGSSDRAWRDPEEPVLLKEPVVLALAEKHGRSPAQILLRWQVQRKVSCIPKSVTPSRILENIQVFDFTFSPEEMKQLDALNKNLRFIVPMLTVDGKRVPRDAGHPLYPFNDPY

inhibition [1]: 27.5% | pKa [2]: 5.3 | IC50 [3]: 3.87 µM
Structure (SMILES): O=c1cc(-c2ccccc2)oc2cc(O)c([N+](=O)[O-])cc12

IC50 [4]: 13.1 µM | pKa [7]: 8.89
Structure (SMILES): O=c1cc(Cc2ccc(O)cc2)oc2ccc(O)cc12
Activity [5]: 1.46 nM ml-1 | Activity [6]: 1.54 nM ml-1 | Activity [8]: 1.19 nM ml-1 | Activity [9]: 1.29 nM ml-1 | Activity [10]: 1.27 nM ml-1

inhibition [13]: 32%
Structure (SMILES): COc1ccc2c(=O)cc(-c3ccccc3)oc2c1

Ratio [14]: 4.2 | IC50 [3]: 3.14 µM | IC50 [17]: 13.2 µM
Structure (SMILES): O=c1cc(Cc2ccc(O)c(O)c2)oc2cc(O)ccc12
Activity [5]: 1.07 nM ml-1 | Activity [8]: 0.935 nM ml-1 | Activity [15]: 1.53 nM ml-1 | Activity [16]: 1.18 nM ml-1 | Activity [9]: 0.852 nM ml-1

Ratio [11]: 2.4 | IC50 [4]: 7.01 µM | pKa [7]: 7.35 | IC50 [12]: 16.6 µM
Structure (SMILES): COc1ccc(Cc2cc(=O)c3ccc(O)cc3o2)cc1

IC50 [4]: 41 µM
Structure (SMILES): O=c1cc(CCc2ccc(O)cc2)oc2cc(O)ccc12

IC50 [3]: 6.52 µM
Structure (SMILES): O=c1cc(-c2ccc(O)c(O)c2)oc2cc(O)ccc12

IC50 [4]: 22.3 µM
Structure (SMILES): O=c1cc(Cc2ccc3ccccc3c2)oc2cc(O)ccc12

inhibition [13]: 37%
Structure (SMILES): COc1ccc2c(=O)cc(Cc3ccc(O)cc3)oc2c1

IC50 [4]: 10.9 µM
Structure (SMILES): O=C(O)c1ccc2c(=O)cc(Cc3ccc(O)cc3)oc2c1

Ratio [11]: 5.9 | IC50 [4]: 6.61 µM | IC50 [12]: 39.2 µM
Structure (SMILES): O=c1cc(Cc2ccccc2)oc2cc(O)ccc12

IC50 [4]: 29.4 µM
Structure (SMILES): O=c1cc(CCCc2ccc(O)cc2)oc2cc(O)ccc12

IC50 [4]: 85.7 µM
Structure (SMILES): Cc1oc2cc(O)ccc2c(=O)c1Cc1ccc(O)cc1

Ratio [11]: 98.5 | IC50 [4]: 1.3 µM | IC50 [12]: 128 µM
Structure (SMILES): O=C(O)Cc1ccc2c(=O)cc(Cc3ccc(O)cc3)oc2c1

Ratio [11]: 6.7 | IC50 [4]: 2.5 µM | IC50 [12]: 16.8 µM
Structure (SMILES): O=c1cc(Cc2ccc(O)cc2)oc2cc(O)ccc12
Activity [19]: 1.9 nM ml-1 | Activity [6]: 1.95 nM ml-1 | Activity [20]: 2.1 nM ml-1 | Activity [21]: 2.02 nM ml-1 | Activity [10]: 1.81 nM ml-1

The remaining lines, values behind:

Structure (SMILES): O=c1ccoc2cc(O)ccc12
Ratio [11]: 1 | IC50 [4]: 137 µM | IC50 [12]: 114 µM

Structure (SMILES): Cc1cc(C(C)(C)C)c(O)c(C(C)(C)C)c1
Activity [5]: 1.33 nM ml-1 | Activity [8]: 1.62 nM ml-1 | Activity [15]: 0.937 nM ml-1 | Activity [16]: 1.33 nM ml-1 | Activity [9]: 1.23 nM ml-1

Structure (SMILES): COc1ccc2oc(Cc3ccc(O)cc3)cc(=O)c2c1
inhibition [13]: 40%

Structure (SMILES): O=c1cc(-c2ccc(O)c(O)c2)oc2cc(O)cc(O)c12 [LUTEOLIN]
IC50 [3]: 9.57 µM

Structure (SMILES): O=c1cc(C(c2ccccc2)c2ccccc2)oc2cc(O)ccc12
IC50 [4]: 10.9 µM

Structure (SMILES): O=c1c(Cc2ccccc2)c(Cc2ccc(O)cc2)oc2cc(O)ccc12
IC50 [4]: 14.2 µM

Structure (SMILES): O=c1c(Cc2ccc(-c3ccccc3)cc2)c(Cc2ccc(O)cc2)oc2cc(O)ccc12
inhibition [13]: 0%

Structure (SMILES): COc1ccc(Cc2cc(=O)c3ccc(OC)cc3o2)cc1
inhibition [13]: 0%

Structure (SMILES): O=c1cc(-c2ccccc2)oc2cccc(O)c12
inhibition [13]: 0%

Structure (SMILES): O=c1c(Cc2ccc(O)cc2)coc2cc(O)ccc12
IC50 [3]: 60.5 µM

Structure (SMILES): COc1ccc2c(=O)c(Cc3ccc(O)cc3)coc2c1
inhibition [18]: 18%

Structure (SMILES): O=c1c(O)c(-c2ccccc2)oc2ccccc12
inhibition [13]: 0%
